Sampled rows, rich in hits. Any-hit rate of the full collection: about 1.5%.
Cardio protect = protects H9c2 cardiomyocytes from peroxide injury; H2O2 injury protection, ATPLite, 2 h; protection from H2O2 cell death, % at 20 µM; 360,000 tested, 0.63% active;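 active means compounds giving at least 50% protection of heart cells from peroxide-induced death in the single-dose screen, raw or plate-pattern-corrected value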
Rin1 Abl inh = human Rin1-Abl interaction inhibition; inhibition, % at 7.35 µM; AID 588664; 360,000 tested, 0.4% active; TR-FRET Rin1/Abl binding, biochemical; P00519+Q13671; in the data active means inhibition above about 5%, passing the limit was not always enough
Tb MetRS inh = Trypanosoma brucei MetRS inhibition | purified T. brucei MetRS, ATP depletion, Kinase-Glo luminescence | inhibition, % at 11.9 µM | 360,000 tested, 0.4% active;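 active means inhibition above a per-plate cutoff of the control wells' mean inhibition plus 3 SD, cut at about 5.5% in these data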
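Material – parasite MetRS enzyme · Medium – HEPES-MgCl2-KCl buffer plus DTT, spermine, BSA, pyrophosphatase · Reagent – ATP, methionine and E. coli bulk tRNA substrates · Times – 15 min enzyme-compound preincubation, 2 h reaction, 10 min detection, 25 °C · Measured by – luminescence of leftover ATP · Evaluation – percent inhibition relative to median high and low control wells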
PKA-R1A activ = activators of PKA-R1A complex | 340,000 tested, 0.083% active | activation, % at 11.4 µM | AID 504707 | P00514+P68181 | PKA-R1A dissociation, Cy5-IP20 fluorescence polarization; scaled: DMSO 0%, 113 µM cGMP 100%;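 active means percent activation above the mean of all tested compounds plus 3 SD, cut at about 19% in these data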;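 further: higher means more PKAc released from R1A so a rise in polarization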
PKA-R2B activ = activators of human PKA-R2B complex; P22694+P31323; PKA-R2B holoenzyme dissociation, Cy5-IP20 fluorescence polarization; R2B truncated from residue 108, S112A mutant; 0% DMSO only, 100% 113 µM cGMP; activation, % at 11.4 µM; 340,000 tested, 0.079% active; AID 504700;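 active means activation above a cutoff set at the mean over all compounds plus 3 SD, cut at about 18% in these data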;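 further: higher means more holoenzyme dissociation and a rise in polarization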
Rin1-Abl confirm = confirmation of inhibitors of human Rin1-Abl interaction; shares compounds with Rin1 Abl inh; TR-FRET Rin1-Abl binding, purified proteins; inhibition, % at 7.35 µM; 1,300 tested, 49% active
GFP quench = GFP fluorescence interference artifact | 1,300 tested, 8.5% active | shares compounds with Rin1 Abl inh | inhibitors/quenchers counterscreen | AID 602125 | inhibition, % at 6.75 µM;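 further: ABL1-eGFP fusion protein alone without its partner RIN1-SBP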
GFP quench dose = quenches GFP in dose response, Rin1-Abl counter-screen | shares compounds with Rin1 Abl inh | GFP fluorescence interference/quenching counterscreen | IC50, µM | 230 tested, under 10 active | AID 602182; call rule not given here;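 further: ABL1-eGFP fusion protein alone without its RIN1 binding partner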
Of the large screens only hits and unclear results are named; the others gave an inactive call (follow-up assays come after a bar, where shown). Unless noted, no stated cut-off is given here; in the data, active means inhibition above about 6.5%; inactive means the rest.

COc1ccc(Cc2nc3ccc(C(=O)NCC4COCCO4)cc3o2)cc1 (stereo unspecified)	Rin1 Abl inh 7.8 | Rin1-Abl confirm inactive | GFP quench inactive
CCCCN(C)C(=O)c1ccc(Nc2nc(C(N)Cc3ccc(C(F)(F)F)cc3)cs2)nc1 (stereo unspecified)	Rin1 Abl inh 8.1 (no result: PKA-R1A activ, PKA-R2B activ) | Rin1-Abl confirm inactive | GFP quench inactive
O=C(O)COc1ccc(/C=N/NC(=O)COc2nsnc2N2CCOCC2)cc1	none
[O-]C(=C(C(=S)Nc1cccc2ccccc12)[n+]1cccc(CO)c1)c1ccc(Cl)s1	Rin1 Abl inh 12.7 | Rin1-Abl confirm inactive | GFP quench inactive
O=C(O)c1ccc(Cl)c(NCc2cccs2)c1	none
Cc1ccc(NC(=O)CC2SCCNC2=O)cc1Cl (stereo unspecified)	none
Cc1nnc(N/N=C/c2ccc(Br)cc2)n1N	Rin1 Abl inh 6.7 | Rin1-Abl confirm inactive | GFP quench inactive
Cc1ccc(CNC(=O)C(N=C2NS(=O)(=O)c3ccccc32)C(C)C)cc1 (stereo unspecified)	none
O=c1nccc(N/N=C/c2ccccc2)[nH]1	Rin1 Abl inh 8.8 | Rin1-Abl confirm 19.9 | GFP quench inactive | GFP quench dose inactive
O=C(CCNC(=O)c1ccccc1Cl)Nc1ccncc1	none
C[C@H](CO)N1C[C@H](C)[C@@H](CN(C)Cc2ccc(-c3ccccc3)cc2)Oc2c(NS(=O)(=O)c3ccc(F)cc3)cccc2C1=O	Rin1 Abl inh 9.1 | Rin1-Abl confirm 9.2 | GFP quench inactive
O=c1c2ccccc2ncn1Cc1ccc(Cl)c(Cl)c1	Rin1 Abl inh 6.3 | Rin1-Abl confirm inactive | GFP quench inactive
COCCn1cnc2c(c1=O)c1nc3ccccc3nc1n2/N=C/c1ccco1	none
Cc1cccc(N2C(=O)C(CC(=O)Nc3cccc(F)c3)N(CCc3ccncc3)C2=O)c1 (stereo unspecified)	Rin1 Abl inh 5.3 | Rin1-Abl confirm inactive | GFP quench inactive
COc1ccc(C(=O)NCCCn2cccn2)cc1OC1CCN(C(C)=O)CC1	none
CC1NC(=O)NC1CCCCC(=O)O (stereo unspecified)	Rin1 Abl inh 8.1 | Rin1-Abl confirm 9.0 | GFP quench inactive
O=c1cc(-c2ccc(O)cc2)oc2c(O)c(O)c(O)c(O)c12	Rin1 Abl inh 36.9 | Rin1-Abl confirm 48.2 | GFP quench 21.6
COc1ccc(CN2C[C@@H](CO)O[C@@H](n3cnc4c(NC5CCC5)ncnc43)C2)cc1	Rin1 Abl inh 12.3 (no result: PKA-R1A activ, PKA-R2B activ) | Rin1-Abl confirm 11.0 | GFP quench inactive
CC(C)(C)C1CCN2CCC[C@](c3ccccc3)(C1)C2OCCCO (stereo partly specified)	none (no result: Cardio protect, Rin1 Abl inh, PKA-R1A activ, PKA-R2B activ)
O=c1cc(SCc2ccccc2)nc[nH]1	Rin1 Abl inh 88.8 | Rin1-Abl confirm 98.4 | GFP quench inactive | GFP quench dose inactive
Cc1ccc(NC(=O)CCCCCC2NC(=O)NC2C)cc1 (stereo unspecified)	Rin1 Abl inh 87.7 | Rin1-Abl confirm 90.8 | GFP quench inactive | GFP quench dose inactive
COc1ccc(S(=O)(=O)NCC(=O)NCCc2ccc(OC)c(OC)c2)cc1	none (no result: PKA-R1A activ, PKA-R2B activ)
Cc1ccc(C)c(N2CCN(C(=O)c3nn(C)c4c3CS(=O)(=O)c3ccccc3-4)CC2)c1	none
Cc1ccc(S(=O)(=O)N[C@H](C(=O)OCC(=O)NC(=O)Nc2ccc3c(c2)OCCO3)C(C)C)cc1	none
C[C@H](CO)N1C[C@H](C)[C@@H](CN(C)Cc2ccc(-c3ccccc3)cc2)Oc2c(NC(=O)c3ccncc3)cccc2C1=O	Rin1 Abl inh 22.3 | Rin1-Abl confirm 27.0 | GFP quench inactive
COc1ccc(-n2c(SC)nnc2-c2c[nH]c3ccccc23)cc1	none
CN1CCN(C(=O)CSc2nc(-c3ccncc3)ccc2C#N)CC1	Rin1 Abl inh 10.4 | Rin1-Abl confirm 17.2 | GFP quench inactive | GFP quench dose inactive
N#Cc1ccsc1NC(=O)CN1CCN(c2ccc(O)cc2)CC1	Rin1 Abl inh 10.2 | Rin1-Abl confirm inactive | GFP quench inactive
COc1ccccc1C(=O)N=C1NC(=O)CC2C(=O)NCCN12 (stereo unspecified)	Rin1 Abl inh 8.8 | Rin1-Abl confirm inactive | GFP quench inactive
COc1ccc(C(C(=O)NCc2ccccc2)N(C(=O)c2snc(C(N)=O)c2N)c2ccccc2OC)cc1 (stereo unspecified)	Rin1 Abl inh 12.2 | Rin1-Abl confirm 13.5 | GFP quench inactive
C/C(=N/O)c1no[n+]([O-])c1/C(C)=N\O	none
O=C(COC(=O)Cc1n[nH]c(=O)c2ccccc12)Nc1c(Cl)cccc1C(F)(F)F	none
CCCn1nc(C(=O)N(C)CC(=O)Nc2ccc(OCC)c(OCC)c2)c2ccccc2c1=O	Rin1 Abl inh 21.2 | Rin1-Abl confirm 34.3 | GFP quench inactive | GFP quench dose inactive
COc1ccc(OCc2csc(N)n2)cc1	none
CC(C)NC(=O)c1ccccc1-c1ccccc1	none
CCOc1ccc(C(=O)N/N=C/c2cccc3cccnc23)cc1	none
Cc1ccccc1Cn1ccc(NC(=O)CCSc2nc(-c3ccco3)cc(C(F)(F)F)n2)n1	none
CC1CN(S(=O)(=O)c2ccc(CN3C(=O)c4cccnc4C3=O)s2)c2ccccc2O1 (stereo unspecified)	none
CC(C)(C)OC(=O)C[C@@H]1C/C=C\C[C@@H](CC(=O)N(CCO)Cc2ccccc2)C(=O)NC[C@@H](c2ccccc2)OC1=O	none
Cc1ccc(S(=O)(=O)N2CC=C(C(=O)NC3CCCC3)CC2)cc1	Rin1 Abl inh 9.4 | Rin1-Abl confirm inactive | GFP quench inactive
Cc1ccc(NC(=O)CSc2nnc3n2CCCCC3)cc1	Rin1 Abl inh 6.0 | Rin1-Abl confirm inactive | GFP quench inactive
CCCCNC(=O)C1(C)CCCCCN1Cc1cccc2c(OC)cc(C(=O)OCC)cc12 (stereo unspecified)	Rin1 Abl inh 6.9 (no result: PKA-R1A activ, PKA-R2B activ) | Rin1-Abl confirm inactive | GFP quench inactive
COc1ccc(NC(=O)C2CCCN(S(C)(=O)=O)C2)cc1Cl (stereo unspecified)	none
CCn1c(CC(=O)Nc2ccccc2Cl)nnc1SCC(=O)NC1CCCC1	none
COc1ccc(CNc2nc3ccccc3n2C)c(O)c1	none
Cc1cccc(C(=O)N2CCCC(CCC(=O)N3CCN(c4ccccn4)CC3)C2)c1 (stereo unspecified)	Rin1 Abl inh 8.8 | Rin1-Abl confirm inactive | GFP quench inactive
COC(=O)C[C@@H]1C[C@H]2c3cc(NS(C)(=O)=O)ccc3O[C@H]2[C@H](CO)O1	none
